{"data": "Measured values gathered from unrelated publications", "target": "Muscarinic acetylcholine receptor M3 (CHRM3, Homo sapiens, UniProt P20309)", "concentration": "10 µM", "note": "Protocols differ between the studies behind these lines."}
{"Structure (SMILES)": "CC(C)N1CCC[C@H]1CNC(=O)c1cn(C2CCCC2)c(=O)c2c1c1ccccc1n2C", "observed": "ligand displacement", "technique": "radioligand", "inhibition [%]": 12}
{"Structure (SMILES)": "CCC(=NO)C(C)=Cc1ccc(F)c(C)c1", "observed": "ligand displacement", "inhibition [%]": -5.75}
{"Structure (SMILES)": "CCN(CC)CCCC[C@H](NC(=O)[C@H](CC(C)C)NC(=O)[C@H](C)NC(=O)[C@H](Cc1ccccc1)NC(=O)c1ccc(C(C)(C)C)cc1)C(=O)N[C@@H](CO)C(=O)OC", "observed": "ligand displacement", "technique": "radioligand", "inhibition [%]": 7}
{"Structure (SMILES)": "COCc1c(-c2cc3cc(C)cc(OC)c3s2)c2c(N)ncnn2c1CN1CCNC(=O)C1", "observed": "ligand displacement", "technique": "radioligand", "inhibition [%]": 0}
{"Structure (SMILES)": "Clc1ccc2c(C3CCN(CCc4c[nH]c5ccccc45)CC3)c[nH]c2c1", "observed": "ligand displacement", "technique": "radioligand", "inhibition [%]": 61}
{"Structure (SMILES)": "C[C@H](C(=O)N[C@H]1COc2ccccc2[C@@H]1S(C)(=O)=O)c1ccc(F)cc1", "observed": "cell-free assay", "inhibition [%]": 12}
{"Structure (SMILES)": "COc1ccc(C(=O)NCc2cc(C(C)C)no2)cc1OC1CCN(C)CC1", "observed": "ligand displacement", "technique": "radioligand", "inhibition [%]": 26}
{"Structure (SMILES)": "c1ccc(C(NCCNC(c2ccccc2)c2ccccc2)c2ccccc2)cc1", "observed": "cell-free assay", "inhibition [%]": 11}
{"Structure (SMILES)": "Cc1ccccc1Oc1cc(-n2c(=O)cc(C(F)(F)F)[nH]c2=O)c2ccccc2c1Cl", "observed": "ligand displacement", "inhibition [%]": -16.2}
{"Structure (SMILES)": "CN1CC[C@@]2(C)c3cc(OC(=O)Nc4ccccc4)ccc3N(C)[C@@H]12", "observed": "ligand displacement", "technique": "radioligand", "inhibition [%]": 3.1}
